Measurements of several laboratories.
Protocols differ between the studies behind these lines.
Target: Activin receptor type-1B (ACVR1B, Homo sapiens, UniProt P36896)
Residues used in one study (P36896 24-505): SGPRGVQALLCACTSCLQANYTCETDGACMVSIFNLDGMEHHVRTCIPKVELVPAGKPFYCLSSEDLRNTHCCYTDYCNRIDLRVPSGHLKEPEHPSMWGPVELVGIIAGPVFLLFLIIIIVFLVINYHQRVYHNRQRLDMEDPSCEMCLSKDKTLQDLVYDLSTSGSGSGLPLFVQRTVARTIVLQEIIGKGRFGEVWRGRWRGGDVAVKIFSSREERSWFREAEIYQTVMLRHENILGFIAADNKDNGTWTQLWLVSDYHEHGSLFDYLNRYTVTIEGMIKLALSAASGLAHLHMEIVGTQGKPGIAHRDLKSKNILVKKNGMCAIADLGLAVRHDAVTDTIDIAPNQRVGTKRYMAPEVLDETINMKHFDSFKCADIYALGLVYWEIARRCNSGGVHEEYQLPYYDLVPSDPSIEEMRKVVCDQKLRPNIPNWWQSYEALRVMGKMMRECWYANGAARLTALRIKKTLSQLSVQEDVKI

Cc1ccc(NC(=O)c2ccnc(C(F)(F)F)c2)cc1-c1cc(OCCO)nc(N2CCOCC2)c1  remaining binding (binding; competition with immobilised ligand; 1 µM): 99%
C=CC(=O)N1CCC([C@@H]2CCNc3c(C(N)=O)c(-c4ccc(Oc5ccccc5)cc4)nn32)CC1  inhibition (enzyme activity; inhibitor; 1 µM): 5%
C1=C/COCc2cc(ccc2OCCN2CCCC2)Nc2nccc(n2)-c2cccc(c2)COC/1  remaining binding (binding; 0.1 µM): 91%
COc1ccc2oc(-c3ccc4nc(N)oc4c3)c/c(=N\c3ccccc3NC(=O)CCN)c2c1  remaining binding (binding; 1 µM): 108%
C[C@H]1CC[C@H](n2c3cnccc3c3cnc(Nc4ccc5c(n4)CCN(C(=O)CO)C5)nc32)CC1  remaining binding (cell-free assay; competition with immobilised ligand; 1 µM): 96%
N#Cc1ccc(NC(=O)Nc2ccccc2)cc1  remaining binding (cell-free assay; competition with immobilised ligand; 25 µM): 100%
C#Cc1cnc(Nc2ccnc(CO)c2)nc1Nc1ccccc1S(C)(=O)=NC#N (stereo not drawn)  remaining signal (cell-free assay; 1 µM): 52%
CC#CC(=O)N1CCC[C@H]1c1nc(-c2ccc(C(=O)Nc3ccccn3)cc2)c2c(N)nccn12  inhibition (enzyme activity; inhibitor; 1 µM): 1%
CCCCC(=O)Nc1ccc(-c2ccc3ncn(CCC)c(=O)c3c2)cn1  remaining binding (binding; competition with immobilised ligand; 0.5 µM): 87%
